OX1R antag-1: OX1R (human) antagonism; OX1R-expressing cells, FRET antagonist read-out; inhibition, % at 6.6 µM; hit rate 1.8% among 330,000; in the data active = inhibition mostly above about 38%, no sharp cut-off; inactive = mostly below about 40%
Target sequence (O43613 whole entry, looked up): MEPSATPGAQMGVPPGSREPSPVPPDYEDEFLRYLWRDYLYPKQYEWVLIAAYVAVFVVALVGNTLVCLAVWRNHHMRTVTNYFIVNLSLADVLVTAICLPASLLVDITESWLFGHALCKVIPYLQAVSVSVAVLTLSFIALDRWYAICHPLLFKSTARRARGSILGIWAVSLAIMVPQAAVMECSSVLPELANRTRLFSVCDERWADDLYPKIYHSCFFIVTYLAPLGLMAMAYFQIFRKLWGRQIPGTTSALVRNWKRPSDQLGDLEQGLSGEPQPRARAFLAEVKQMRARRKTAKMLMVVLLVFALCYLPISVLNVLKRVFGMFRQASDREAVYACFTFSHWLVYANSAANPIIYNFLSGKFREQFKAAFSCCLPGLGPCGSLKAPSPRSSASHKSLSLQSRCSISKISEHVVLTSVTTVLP
CHO parental Ca: counter-screen for OX1R antagonists: effect in parental CHO cells. parental CHO-K1, ATP-induced calcium, Fluo-8 fluorescence. inhibition, % at 5.6 µM. hit rate 0.63% among 330,000;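 active = inhibition above that plate's mean sample inhibition plus 3 SD, cut at about 26% in these data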
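Test system: untransfected parental CHO cell line; also added: ATP stimulus; dosing: 5.6 µM, single dose; signal: calcium-sensitive Fluo-8 fluorescence; measure: percent inhibition of ATP-evoked calcium rise, normalized to controls; benchmarks: low control ATP plus DMSO, high control DMSO only; replication: one well per compound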
OX1R antag-2: blocks the human orexin 1 receptor | O43613 | CHO/OX1R cells, Fluo-8 calcium fluorescence, orexin A | inhibition, % at 5 µM | hit rate 0.43% among 330,000 | AID 434989;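 active = inhibition above its plate's threshold, mean inhibition of all tested compounds on the plate plus 3 SD, cut at about 37% in these data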
OXTR agonist: activates the human oxytocin receptor | P30559 | CHO-OTR cells, Fluo-8 calcium fluorescence; normalized: DMSO 0%, oxytocin 100% | activation, % at 3 µM | hit rate 0.32% among 320,000 | AID 2435;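 active = activation above the mean of all tested compounds plus 3 SD, cutoff set per screening run, cut at about 20% in these data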;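 also: peak over basal fluorescence ratio from a 100 s FLIPR kinetic read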
V1R ag counter: activates human V1a receptor in oxytocin agonist counter-screen; CHO-V1R cells, Fluo-8 calcium fluorescence, agonist mode; 0% DMSO, 100% 3 nM vasopressin; P37288; hit rate 0.25% among 320,000; activation, % at 3 µM;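 active = activation above the mean activation of all tested compounds plus 3 SD, per screening run, cut at about 20% in these data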;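 also: signal is peak over basal fluorescence ratio across a 100 second FLIPR read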
OXTR potentiator: human OXTR potentiation | CHO-OTR cells, Fluo-8 calcium fluorescence, potentiator mode; 0% = oxytocin EC15, 100% = EC100 | activation, % at 3 µM | hit rate 0.061% among 320,000;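 active = activation above that plate's cutoff, the mean activation of tested compounds plus 3 SD, cut at about 6.6% in these data, passing the limit was not always enough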
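System: human OTR in CHO cells / Also added: sub-maximal oxytocin, roughly EC15 / Control set: EC15 oxytocin low, 75 nM oxytocin high / Schedule: 6 min compound pre-incubation at room temperature, 100 s kinetic read / Compound: single-point 3.0 µM / Replication: singlicate / Technique: Fluo-8 calcium dye fluorescence / Read-out basis: % activation of max/min ratio relative to oxytocin controls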
OX1R HTRF confirm: OX1R (human) antagonism, HTRF confirmed; shares compounds with OX1R antag-1; OX1R-expressing cells, HTRF antagonist assay; inhibition, % at 6.6 µM; hit rate 49% among 1,800; AID 492964; in the data active = inhibition above about 55%;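 also: CHO cells expressing OX1R stimulated with orexin A at about EC80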
CHO-K1 HTRF: counter-screen: parental CHO-K1 HTRF response; shares compounds with OX1R antag-1; parental CHO-K1 cells, HTRF counterscreen; inhibition, % at 6.6 µM; hit rate 48% among 1,800; AID 493232; in the data active = inhibition above about 17%
A number is an active result; . = inactive; / = not tested or not shown. Rows were chosen to be rich in hits. Some 2.7% of all compounds tested hit in one or more screens of this group.

SMILES | OX1R antag-1 | CHO parental Ca | OX1R antag-2 | OXTR agonist | V1R ag counter | OXTR potentiator | OX1R HTRF confirm | CHO-K1 HTRF
O=C(N=Nc1c(O)[nH]c2ccccc12)c1ccco1 | 113 | . | . | . | . | . | 99 | 55
Cc1ccnc(NC(=O)c2cccc(NC(=O)CC3SC(N4CCCCC4)=NC3=O)c2)c1 (stereo unspecified) | . | . | . | . | . | . | / | /
Cc1cc2c(ncn2Cc2ccccc2)c(N)c1C | . | . | . | . | . | . | / | /
Cc1cc(=O)[nH]c(N/N=C/c2c(C)oc3ccccc23)n1 | 77 | . | . | . | . | . | 85 | .
COc1ccc(C(=O)OC/C(O)=C(\C#N)c2nc3ccccc3[nH]2)cc1S(=O)(=O)N1CCOCC1 | . | . | . | . | . | . | / | /
O=c1c([N+](=O)[O-])cccn1Cc1ccccc1Cl | 79 | . | . | . | . | . | . | 27
Cc1cc(NC(=O)COC(=O)CC2CCCC2)c([N+](=O)[O-])cc1C | . | . | . | . | . | . | / | /
Cn1c2ccc(F)cc2c2nc3ccccc3nc21 | 87 | . | . | . | . | . | 91 | .
Cc1ccnc(N2C(=O)c3cccc4c([N+](=O)[O-])ccc(c34)C2=O)c1 | 107 | . | . | . | . | . | . | 73
CC(C)c1ccc(NC(=O)CCCN2C(=S)NC(C)(C)CC2C)cc1 (stereo unspecified) | 100 | . | . | . | . | . | . | .
CCN(CC(=O)Nc1ccc2c(c1)OCCO2)C(=O)c1ccc([N+](=O)[O-])s1 | . | . | . | . | . | . | / | /
CC(C)(C)c1ccc(C(=O)NC(=O)COC(=O)c2ccc(Br)o2)cc1 | . | . | . | . | . | . | / | /
O=C(CCNS(=O)(=O)c1cccc2nsnc12)NCc1ccco1 | 122 | . | . | . | . | . | . | 39
ClCc1nc2ccccc2c2ccccc12 | . | . | . | . | . | . | / | /
NCC(O)CN1CCN(Cc2ccccc2)CC1 (stereo unspecified) | . | . | . | . | . | . | / | /
CCOc1ccccc1N(C)C(=O)CCS(=O)(=O)c1ccc2c(c1)NC(=O)CO2 | . | . | . | . | . | . | / | /
Cc1cccc(NC(=O)COc2ccccc2C(=O)NC(C)c2ccccc2)c1 (stereo unspecified) | . | . | . | . | . | . | / | /
CN(C)c1ccc(C(=O)OCC#CCSc2nnc(-c3cccc4ccccc34)o2)cc1 | . | . | . | . | . | . | / | /
Cc1ccc(Nc2nc3nonc3[nH]c2=O)cc1C | 78 | . | . | . | . | . | . | .
COCCN(CC(=O)Nc1cccc(C)c1C)C(=O)Cn1c(=O)cnc2ccccc21 | . | . | . | . | . | . | / | /
O=[N+]([O-])c1ccc(N/N=C2\CC3CC=CC23)c([N+](=O)[O-])c1 (stereo unspecified) | 82 | . | . | . | . | . | . | 19
COc1ccc([N+](=O)[O-])cc1NC(=O)C(C)NNC(=O)c1cccc([N+](=O)[O-])c1 (stereo unspecified) | . | . | . | . | . | . | / | /
COc1ccc(OC)c(/C=N/NC(=O)c2cc[n+](Cc3ccccc3)cc2)c1 | 108 | . | . | . | . | . | 64 | 46
CCC(C)c1ccccc1NC(=O)C(C)OC(=O)CN1C(=O)NC(C)(C)C1=O (stereo unspecified) | . | . | . | . | . | . | / | /
CCOC(=O)N/N=C\c1ccc([N+](=O)[O-])o1 | 78 | . | . | . | . | . | . | 79
SMILES | OX1R antag-1 | CHO parental Ca | OX1R antag-2 | OXTR agonist | V1R ag counter | OXTR potentiator | OX1R HTRF confirm | CHO-K1 HTRF
COc1ccccc1OCC(=O)N(Cc1nc(-c2ccccc2)no1)C(C)C | . | . | . | . | . | . | / | /
CCc1cc(=O)oc2cc(C)cc(OCC(=O)N3CCC(C(=O)NC(C)C)(c4ccccc4)CC3)c12 | . | . | . | . | . | . | / | /
CC(=O)Nc1ccc(NC(=O)C2CCCN2S(=O)(=O)c2cccc3nsnc23)cc1 (stereo unspecified) | 80 | . | . | . | . | . | 62 | 36
CCN(CC)c1ccc(/C=N/NC(=O)c2ccoc2C)c(O)c1 | 85 | . | . | . | . | . | 91 | .
Cc1c(C(=O)O)nn(-c2cccc(C(F)(F)F)c2)c(=O)c1C#N | . | . | . | . | . | . | / | /
CN(Cc1cccc2cnccc12)C(=O)CCc1nnc(CCc2ccccc2)o1 | . | . | . | . | . | . | / | /
O=C(CN1c2ccccc2S(=O)(=O)c2ccccc21)Nc1ccccc1F | . | . | . | . | . | . | / | /
CCC(=O)N1CCc2cc(-c3csc(NC(=O)c4ccco4)n3)ccc21 | 94 | . | . | . | . | . | 66 | .
O=C(NCCN1CCOCC1)c1ccc([N+](=O)[O-])cc1[N+](=O)[O-] | 179 | . | . | . | . | . | 73 | 81
Cc1c(C(=O)Nc2ccc(S(=O)(=O)N(C)C3CCN(C)CC3)cc2)oc2ccccc12 | . | . | . | . | . | . | / | /
COc1cccc(CNC(=O)Cn2ccc3cc(S(=O)(=O)N4CCCC4)ccc32)c1OC | . | . | . | . | . | . | / | /
CCOC(=O)c1ccc(NC(=O)c2cc3ccccc3o2)cc1 | 77 | . | . | . | . | . | 72 | .
CCc1ccc(NC(=O)C(C)OC(=O)c2cccc(S(=O)(=O)N3CCc4ccccc4C3)c2)cc1 (stereo unspecified) | . | . | . | . | . | . | / | /
COc1cc2c(cc1OC)[C@@H](NC(=O)C(C)C)[C@H](OCc1ccccc1)C2 | . | . | . | / | / | / | / | /
Cc1cccc(C(=O)NNC(=O)c2ccc(Br)cc2)c1 | . | . | . | . | . | . | / | /
CCOc1ccc(N2C(=O)Nc3ccc(Br)cc3C2(O)C(=O)NCCN(C)C)cc1 (stereo unspecified) | . | . | . | . | . | . | / | /
COC(=O)CCCNc1ncccc1[N+](=O)[O-] | 97 | . | . | . | . | . | . | 39
Cc1cccc(-c2nnc3n2N=C(c2ccccc2)CS3)c1 | . | . | . | . | . | . | / | /
Cc1ccc(S(=O)(=O)N2[C@@H](c3cccc(Cl)c3)C(C(=O)O)=CC[C@H]2c2ccc3c(c2)OCO3)cc1 | 83 | . | . | . | . | . | 87 | .
O=C(Nc1cccc(/C=C/c2ccccn2)c1)c1cc(Cl)ccn1 | 80 | . | . | . | . | . | 85 | .
O=Nc1c2nc3ccccc3n(O)c-2c2ccccc12 | 91 | . | . | . | . | . | . | 49
CCn1c(O)c(/C=C2\C=Nc3ccccc32)sc1=O | 86 | . | . | . | . | . | 86 | .

Compound activity: PubChem, The Scripps Research Institute Molecular Screening Center
